The term inhibition denotes the change of the read-out against control, counted positive when it falls. What is called IC50 is the concentration that gives 50% inhibition.

This is an account of results in ChEMBL document CHEMBL1157621, “Synthesis, biological activity, and molecular modeling studies of 1H-1,2,3-triazole derivatives of carbohydrates as alpha-glucosidases inhibitors” (J Med Chem, 2010).

Activity calls are given as the source filed them.

The test system of experiment [1] is Rattus norvegicus. Put plainly: Hypoglycemic activity in maltose-fed Wistar rat assessed as reduction in postprandial blood glucose level at 50 mg/kg, po administered 5 mins before maltose challenge measured after 30 mins of maltose infusion.
Experiment [2] addresses Alpha-glucosidase MAL12 (Saccharomyces cerevisiae S288c) (UniProt P53341). Put plainly: Inhibition of yeast alpha-glucosidase MAL12 assessed as inhibition of p-nitrophenol release at 500 uM by spectrophotometry relative to control. In short, it runs like this:
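Baker's yeast maltase, with p-nitrophenyl-α-D-glucopyranoside as substrate. Released p-nitrophenol was read at 405 nm. Compounds were screened at a fixed 500 μM, and activity was expressed as percent inhibition relative to a no-inhibitor control assay. Acarbose served as comparator.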

Experiment [3] concerns Rattus norvegicus. Briefly: Hypoglycemic activity in maltose-fed Wistar rat assessed as reduction in postprandial blood glucose level at 50 mg/kg, po administered 5 mins before maltose challenge measured after 60 mins of maltose infusion.
Experiment [4] deals with Alpha-glucosidase MAL12 (Saccharomyces cerevisiae S288c, UniProt P53341). Put plainly: Inhibition of yeast alpha-glucosidase MAL12 assessed as inhibition of p-nitrophenol release by spectrophotometry. The procedure, abridged:
(§1)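 Yeast maltase activity was followed by p-nitrophenol release from p-nitrophenyl-α-D-glucopyranoside at 405 nm. IC50 was defined as the concentration giving 50% inhibition under assay conditions. Acarbose was tested in the same assay, and the ratio was taken as acarbose IC50 over compound IC50.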

Experiment [5] addresses Alpha-glucosidase MAL12 (Saccharomyces cerevisiae S288c) (UniProt P53341). Briefly: Ratio of acarbose IC50 to compound IC50 for yeast alpha-glucosidase MAL12. The procedure, abridged: as §1

Chain of Alpha-glucosidase MAL12 (Saccharomyces cerevisiae S288c) (P53341 whole entry): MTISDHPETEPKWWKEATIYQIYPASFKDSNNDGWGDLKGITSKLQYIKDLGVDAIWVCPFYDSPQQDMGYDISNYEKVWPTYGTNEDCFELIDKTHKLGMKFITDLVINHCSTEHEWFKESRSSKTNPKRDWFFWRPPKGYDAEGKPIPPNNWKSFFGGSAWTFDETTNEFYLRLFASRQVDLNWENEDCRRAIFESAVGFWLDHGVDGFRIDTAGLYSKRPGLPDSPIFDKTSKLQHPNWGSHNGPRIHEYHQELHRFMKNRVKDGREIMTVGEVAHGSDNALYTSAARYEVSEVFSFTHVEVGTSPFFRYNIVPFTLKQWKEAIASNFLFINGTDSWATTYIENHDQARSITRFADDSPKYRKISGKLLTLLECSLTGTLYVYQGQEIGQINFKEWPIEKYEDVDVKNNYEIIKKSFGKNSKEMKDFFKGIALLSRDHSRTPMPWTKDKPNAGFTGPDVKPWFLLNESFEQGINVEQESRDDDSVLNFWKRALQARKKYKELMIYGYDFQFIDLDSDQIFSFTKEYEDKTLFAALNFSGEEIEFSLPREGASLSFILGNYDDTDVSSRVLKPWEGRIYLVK
Chain of Alpha-glucosidase MAL12 (P53341 whole entry): as above

In the case of `C[C@H]1O[C@H](O[C@H]2[C@H](O)[C@@H](O)[C@@H](O[C@H]3[C@H](O)[C@@H](O)C(O)O[C@@H]3CO)O[C@@H]2CO)[C@H](O)[C@@H](O)[C@@H]1N[C@H]1C=C(CO)[C@@H](O)[C@H](O)[C@H]1O` (some centres not stated), the result in experiment [1] and in experiment [3] was Active. The inhibition in experiment [2] turned out to be 48.1%.

Consider `CO[C@@H]1O[C@H](Cn2cc(-c3ccccc3)nn2)[C@H]2OC(C)(C)O[C@@H]12`, for which the outcome in experiment [1] and in experiment [3] was Active. In addition, in experiment [2], the inhibition worked out at 94.4%. The IC50 in experiment [4] stood at 14.9 µM.

Take `CC1(C)O[C@H]2O[C@H](Cn3cc(C4=CCCCC4)nn3)[C@H](O)[C@H]2O1`: the inhibition in experiment [2] was 33.3%.

For `CCCc1cn(C[C@H]2O[C@@H](OC)[C@@H]3OC(C)(C)O[C@@H]32)nn1`, the inhibition in experiment [2] stood at 44.9%.

For `CCC(C)(O)c1cn(C[C@H]2O[C@@H](OC)[C@@H]3OC(C)(C)O[C@@H]32)nn1` (some centres not stated), the inhibition in experiment [2] came out at 41.1%.

Regarding `CO[C@@H]1O[C@H](Cn2cc(CO)nn2)[C@H]2OC(C)(C)O[C@@H]12`, the inhibition in experiment [2] turned out to be 46.5%.

On to `CCOC(=O)c1cn(C[C@H]2O[C@@H](OC)[C@@H]3OC(C)(C)O[C@@H]32)nn1`, for which, in experiment [2], the inhibition was 98%. For the same compound, the IC50 in experiment [4] was 15.1 µM.

As to `CO[C@@H]1O[C@H](Cn2cc(C(C)(C)O)nn2)[C@H]2OC(C)(C)O[C@@H]12`, the inhibition in experiment [2] turned out to be 60.2%.

Consider `CO[C@@H]1O[C@H](Cn2cc(COC3CCCCO3)nn2)[C@H]2OC(C)(C)O[C@@H]12` (some centres not stated), for which the inhibition in experiment [2] turned out to be 79.5%. In addition, in experiment [4], the IC50 came out at 24.7 µM.

As for `CC1(C)O[C@H]2O[C@H](Cn3cc(CO)nn3)[C@H](O)[C@H]2O1`, in experiment [2], the inhibition worked out at 68.8%.

For `CC1(C)O[C@H]2[C@@H](O1)[C@@H](Cn1cc(-c3ccccc3)nn1)O[C@@H]1OC(C)(C)O[C@@H]12`, the inhibition in experiment [2] is 99.4%.

For the compound `CC1(C)O[C@H]2O[C@H](Cn3cc(-c4ccccc4)nn3)[C@H](O)[C@H]2O1`, the inhibition in experiment [2] was determined as 87.9%.

As to `CO[C@@H]1O[C@H](Cn2cc(C3=CCCCC3)nn2)[C@H]2OC(C)(C)O[C@@H]12`, in experiment [2], the inhibition came out at 98.1%. Besides, in experiment [5], the Ratio IC50 was 25. Moreover, in experiment [4], the IC50 was 3.8 µM.

For `CO[C@@H]1O[C@H](Cn2cc(CCCCl)nn2)[C@H]2OC(C)(C)O[C@@H]12`, the inhibition in experiment [2] came to 99.5%.

Consider `CO[C@@H]1O[C@H](Cn2cc(COc3ccccc3)nn2)[C@H]2OC(C)(C)O[C@@H]12`, for which the outcome in experiment [1] and in experiment [3] was Active. In experiment [2], the inhibition was 98.4%. Besides, the Ratio IC50 in experiment [5] came out at 20. The IC50 in experiment [4] is 5.7 µM.

`CC1(C)O[C@H]2O[C@H]([C@H]3COC(C)(C)O3)[C@@H](n3cc(-c4ccccc4)nn3)[C@H]2O1`: in experiment [2], the inhibition turned out to be 73.1%.

In the case of `CO[C@@H]1O[C@H](Cn2cc(C3(O)CCCCC3)nn2)[C@H]2OC(C)(C)O[C@@H]12`, in experiment [2], the inhibition came out at 98.5%. In addition, in experiment [5], the Ratio IC50 worked out at 20. Besides, the IC50 in experiment [4] was 5.2 µM.
